Data from ChEMBL document CHEMBL4732027, “Pyridazinone derivatives as potential anti-inflammatory agents: synthesis and biological evaluation as PDE4 inhibitors” (RSC Med Chem, 2021).
pIC50: −log10 of the molar value. Calls of active or inactive are those of the source. The rule behind the calls is not given here.

Columns and labels:
[1] = molecular target: T1, 3',5'-cyclic-AMP phosphodiesterase 4B (Homo sapiens, UniProt Q07343); assay: Inhibition of recombinant human PDE-4B expressed in Escherichia coli at 20 uM using cAMP as substrate incubated for 60 mins by PDE4 assay kit method relative to control
Outline: (§1)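 Human recombinant PDE4 expressed in E. coli, incubated with cAMP and 5'-nucleotidase in 10 mM Tris-HCl pH 7.4 at 30 °C for 60 min. Released phosphate detected colorimetrically after 30 min colour development. IC50 from five concentrations by nonlinear regression; mean of two or three independent runs, each in triplicate.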

[2] = tested on: Macrophage; assay: Cytotoxicity against human PBMC derived primary macrophages assessed as reduction in cell viability at 10 uM incubated for 24 hrs by LDH assay; assay type: cell-based
Outline: (§2)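 Cell death in human PBMC-derived macrophages (M-CSF 25 ng/mL, 24 h) after 24 h LPS (10 ng/mL, 0.5% DMSO) plus compound at 5–50 µM. LDH activity measured in supernatant with a commercial kit, absorbance at 492 nm corrected at 700 nm. Eight donors.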

[3] = tested on: Macrophage; assay: Antiinflammatory activity against human PBMC derived primary macrophages assessed as reduction in LPS-induced vesicle number at 10 uM incubated for 24 hrs by scanning electron microscopic analysis; assay type: functional, cell-based
Outline: (§3)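 Human PBMCs isolated from EDTA blood (red cells lysed by hypotonic shock), grown on coverslips in RPMI 1640 + 10% heat-inactivated FBS with 25 ng/mL M-CSF for 24 h at 37 °C, 5% CO2. Non-adherent cells removed, then 24 h stimulation with LPS 10 ng/mL in 0.5% DMSO ± compound. Cells fixed in 2.5% glutaraldehyde, dehydrated in ethanol, dried with HMDS, gold-palladium coated, imaged by FE-SEM at 2 kV.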

[4] = tested on: Macrophage; assay: Antiinflammatory activity against LPS-treated human PBMC derived primary macrophages assessed as increase in flattened cell morphology at 10 uM incubated for 24 hrs by scanning electron microscopic analysis; assay type: functional, cell-based; outline: as §3
[5] = tested on: Mus musculus; assay: Antiinflammatory activity in BALB/cJRj mouse air pouch model assessed as decrease in LPS-stimulated monocyte recruitment in air pouch at 200 uM, sc measured after 6 hrs by flow cytometry analysis (reference value: 1.9); assay type: functional
Outline: (§4)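 Seven-week-old BALB/cJRj mice. Dorsal subcutaneous air pouch made under isoflurane with 3 mL filtered air on day 0, refilled day 3. On day 7, 2 mL LPS (10 ng/mL) in 0.5% DMSO with compound at 2, 20 or 200 µM injected into the pouch; controls got 0.5% DMSO in saline. After 6 h, exudate collected by lavage with 2 mL 5 mM PBS-EDTA. Cells counted and stained for Ly6G and F4/80, then analysed by flow cytometry. Eight to 17 animals per group.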

[6] = tested on: Macrophage; assay: Antiinflammatory activity against LPS-induced human PBMC derived primary macrophages assessed as increase in cell size at 10 uM incubated for 24 hrs by scanning electron microscopic analysis; assay type: functional, cell-based; outline: as §3
[7] = tested on: Macrophage; assay: Antiinflammatory activity against LPS-treated human PBMC derived primary macrophages assessed as intricate cytoplasm at 10 uM incubated for 24 hrs by scanning electron microscopic analysis; assay type: functional, cell-based; outline: as §3
[8] = tested on: Macrophage; assay: Antiinflammatory activity against human PBMC derived primary macrophages assessed as reduction in LPS-induced IL-8 level at 10 uM incubated for 24 hrs by ELISA relative to control; assay type: functional
Outline: (§5)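 Macrophages from human blood PBMCs, differentiated 24 h with 25 ng/mL M-CSF, non-adherent cells removed. Stimulated 24 h with 10 ng/mL E. coli LPS in 0.5% DMSO, with compound at 5–50 µM. Supernatant cytokines measured by sandwich ELISA against a recombinant standard curve. Detection limits: IL-1β 3.9, IL-6 and TNF-α 7.8, IL-8 15.7 pg/mL. Cells from 8 donors; Kruskal–Wallis then Wilcoxon–Mann–Whitney tests.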

[9] = tested on: Mus musculus; assay: Antiinflammatory activity in BALB/cJRj mouse air pouch model assessed as decrease in LPS-stimulated monocyte recruitment in air pouch at 20 uM, sc measured after 6 hrs by flow cytometry analysis (reference value: 1.9); assay type: functional; outline: as §4
[10] = tested on: Mus musculus; assay: Antiinflammatory activity in BALB/cJRj mouse air pouch model assessed as decrease in LPS-stimulated monocyte recruitment in air pouch at 2 uM, sc measured after 6 hrs by flow cytometry analysis; assay type: functional, organism-based; outline: as §4
[11] = tested on: Mus musculus; assay: Antiinflammatory activity in BALB/cJRj mouse air pouch model assessed as decrease in LPS-stimulated macrophage recruitment in air pouch at 2 to 200 uM, sc measured after 6 hrs by flow cytometry analysis; assay type: functional, organism-based; settings: dose 2-200 µM; outline: as §4
[12] = tested on: Macrophage; assay: Antiinflammatory activity against human PBMC derived primary macrophages assessed as reduction in LPS-induced TNF-alpha level at 50 uM incubated for 24 hrs by ELISA relative to control; assay type: functional; outline: as §5
[13] = tested on: Mus musculus; assay: Antiinflammatory activity in BALB/cJRj mouse air pouch model assessed as decrease in LPS-stimulated monocyte recruitment in air pouch at 2 to 20 uM, sc measured after 6 hrs by flow cytometry analysis; assay type: functional, organism-based; settings: dose 2-20 µM; outline: as §4
[14] = tested on: Macrophage; assay: Antiinflammatory activity against human PBMC derived primary macrophages assessed as reduction in LPS-induced IL-6 level at 10 uM incubated for 24 hrs by ELISA relative to control; assay type: functional; outline: as §5
[15] = tested on: Macrophage; assay: Antiinflammatory activity against human PBMC derived primary macrophages assessed as reduction in LPS-induced IL-8 level at 50 uM incubated for 24 hrs by ELISA relative to control; assay type: functional; outline: as §5
[16] = tested on: Macrophage; assay: Antiinflammatory activity against human PBMC derived primary macrophages assessed as reduction in LPS-induced cell morphology changes at 50 uM incubated for 24 hrs by scanning electron microscopic analysis; assay type: functional, cell-based; outline: as §3
[17] = tested on: Macrophage; assay: Antiinflammatory activity against human PBMC derived primary macrophages assessed as reduction in LPS-induced IL-1beta level at 50 uM incubated for 24 hrs by ELISA relative to control; assay type: functional; outline: as §5
[18] = tested on: Mus musculus; assay: Antiinflammatory activity in BALB/cJRj mouse air pouch model assessed as decrease in LPS-stimulated macrophage recruitment in air pouch at 2 to 20 uM, sc measured after 6 hrs by flow cytometry analysis; assay type: functional, organism-based; settings: dose 2-20 µM; outline: as §4
[19] = tested on: Macrophage; assay: Antiinflammatory activity against human PBMC derived primary macrophages assessed as reduction in LPS-induced IL-6 level at 20 uM incubated for 24 hrs by ELISA relative to control; assay type: functional; outline: as §5
[20] = tested on: Macrophage; assay: Antiinflammatory activity against human PBMC derived primary macrophages assessed as reduction in LPS-induced IL-6 level at 50 uM incubated for 24 hrs by ELISA relative to control; assay type: functional; outline: as §5
[21] = tested on: Macrophage; assay: Antiinflammatory activity against human PBMC derived primary macrophages assessed as reduction in LPS-induced IL-1beta level at 20 uM incubated for 24 hrs by ELISA relative to control; assay type: functional; outline: as §5
[22] = tested on: Macrophage; assay: Antiinflammatory activity against human PBMC derived primary macrophages assessed as reduction in LPS-induced TNF-alpha level at 5 uM incubated for 24 hrs by ELISA relative to control; assay type: functional; outline: as §5
[23] = molecular target: T1, 3',5'-cyclic-AMP phosphodiesterase 4B; assay: Inhibition of recombinant human PDE-4B expressed in Escherichia coli using cAMP as substrate incubated for 60 mins by PDE4 assay kit method; outline: as §1
[24] = tested on: Macrophage; assay: Antiinflammatory activity against human PBMC derived primary macrophages assessed as reduction in LPS-induced IL-6 level at 5 uM incubated for 24 hrs by ELISA relative to control; assay type: functional; outline: as §5
[25] = tested on: Mus musculus; assay: Antiinflammatory activity in BALB/cJRj mouse air pouch model assessed as decrease in LPS-stimulated monocyte recruitment in air pouch at 200 uM, sc measured after 6 hrs by flow cytometry analysis relative to control; assay type: functional; outline: as §4
[26] = tested on: Macrophage; assay: Antiinflammatory activity against human PBMC derived primary macrophages assessed as reduction in LPS-induced IL-8 level at 20 uM incubated for 24 hrs by ELISA relative to control; assay type: functional; outline: as §5
[27] = Lipophilicity, logP of compound; assay type: physicochemical; settings: octanol/water
Outline: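 LogP calculated with software, not measured.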

[28] = tested on: Macrophage; assay: Cytotoxicity against human PBMC derived primary macrophages assessed as reduction in cell viability at 5 to 50 uM incubated for 24 hrs by LDH assay; assay type: cell-based; settings: dose 5-50 µM; outline: as §2

T1 sequence (Q07343 whole entry): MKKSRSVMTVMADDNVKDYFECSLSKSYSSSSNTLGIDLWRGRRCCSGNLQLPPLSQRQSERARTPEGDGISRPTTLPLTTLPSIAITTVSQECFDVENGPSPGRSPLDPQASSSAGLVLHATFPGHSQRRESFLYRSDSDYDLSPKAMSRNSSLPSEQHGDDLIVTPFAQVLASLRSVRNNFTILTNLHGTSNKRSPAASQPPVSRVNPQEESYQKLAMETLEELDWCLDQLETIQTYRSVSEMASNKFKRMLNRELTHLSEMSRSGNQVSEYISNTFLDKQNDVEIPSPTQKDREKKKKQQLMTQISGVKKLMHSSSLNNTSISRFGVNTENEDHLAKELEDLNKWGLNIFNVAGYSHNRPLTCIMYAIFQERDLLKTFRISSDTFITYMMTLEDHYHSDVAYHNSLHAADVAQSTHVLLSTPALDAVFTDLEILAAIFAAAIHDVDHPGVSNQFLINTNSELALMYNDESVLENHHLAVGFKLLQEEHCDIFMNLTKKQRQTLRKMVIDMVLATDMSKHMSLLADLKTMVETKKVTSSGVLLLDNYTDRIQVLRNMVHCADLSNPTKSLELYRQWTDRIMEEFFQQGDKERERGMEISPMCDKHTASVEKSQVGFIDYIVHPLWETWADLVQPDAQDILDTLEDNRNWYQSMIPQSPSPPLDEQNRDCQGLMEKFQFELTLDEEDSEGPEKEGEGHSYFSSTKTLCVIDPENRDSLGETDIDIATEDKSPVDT

| inhibition [1] | SMILES | further results |
| --- | --- | --- |
| 17.6% | Cc1cc(-c2c[nH]c3ccc(F)cc23)c(=O)n(Cc2ccccc2)n1 |  |
| 37.5% | COc1ccc2[nH]cc(C3CC(C)=NNC3=O)c2c1 (stereo not given) |  |
| 4.5% | CC1=NN(Cc2ccccc2)C(=O)C(c2c[nH]c3ccc(I)cc23)C1 (stereo not given) |  |
| 9.4% | CC1=NN(Cc2ccccc2)C(=O)C(c2c[nH]c3ccc(F)cc23)C1 (stereo not given) |  |
| 26.8% | Cc1cc(-c2c[nH]c3ccc([N+](=O)[O-])cc23)c(=O)[nH]n1 |  |
| 17.7% | CC1=NN(Cc2ccccc2)C(=O)C(c2c[nH]c3ccccc23)C1 (stereo not given) |  |
| 21.8% | COc1ccc2[nH]cc(-c3cc(C)nn(C)c3=O)c2c1 |  |
| 5.9% | Cc1cc(-c2c[nH]c3ccc(I)cc23)c(=O)[nH]n1 |  |
| 15.3% | Cc1cc(-c2c[nH]c3ccccc23)c(=O)n(C)n1 |  |

The remaining lines, values behind:

| SMILES | inhibition [1] | further results |
| --- | --- | --- |
| Cc1cc(-c2c[nH]c3ccc(F)cc23)c(=O)[nH]n1 | 23.6% |  |
| CC(C)Cn1c(=O)n(C)c(=O)c2nc[nH]c21 | 38% |  |
| O=C(Nc1c(Cl)cncc1Cl)c1ccc(OC(F)F)c(OCC2CC2)c1 [ROFLUMILAST] | 74.6% | Activity [2]: Non-Toxic; Activity [3]: Active; Activity [4]: Active; fold change (FC) [5]: 2; Activity [6]: Active; Activity [7]: Active; inhibition at 10 µM [8]: 10%; fold change (FC) [9]: 3.5; inhibition [10]: inactive; inhibition [11]: inactive |
| Cc1cc(-c2c[nH]c3ccc(Br)cc23)c(=O)n(Cc2ccccc2)n1 | 14.2% |  |
| Cc1cc(-c2c[nH]c3ccc(I)cc23)c(=O)n(Cc2ccccc2)n1 | 8.9% |  |
| Cc1cc(-c2c[nH]c3ccccc23)c(=O)[nH]n1 | 45.6% |  |
| COc1ccc2[nH]cc(-c3cc(C)n[nH]c3=O)c2c1 | 63.9% | inhibition at 50 µM [12]: 47%; inhibition [13]: Active; inhibition at 10 µM [14]: 23%; inhibition at 50 µM [15]: 25%; Activity [16]: Active; inhibition at 50 µM [17]: 54%; inhibition [18]: Active; inhibition at 20 µM [19]: 28%; inhibition at 50 µM [20]: 21%; inhibition at 20 µM [21]: 58%; inhibition at 5 µM [22]: 43%; pIC50 [23]: 6.60; inhibition at 5 µM [24]: 16%; inhibition in vivo at 200 µM [25]: 69%; inhibition at 20 µM [26]: 16%; logP [27]: 0.43; Activity [28]: Non-Toxic |
| Cc1cc(-c2c[nH]c3ccc(Br)cc23)c(=O)[nH]n1 | 16.8% |  |
| CC1=NNC(=O)C(c2c[nH]c3ccccc23)C1 (stereo not given) | 32.3% |  |
| Cc1cc(-c2c[nH]c3ccccc23)c(=O)n(Cc2ccccc2)n1 | 30.1% |  |
| CC1=NNC(=O)C(c2c[nH]c3ccc(Br)cc23)C1 (stereo not given) | 9.8% |  |
| CC1=NNC(=O)C(c2c[nH]c3ccc(F)cc23)C1 (stereo not given) | 12.8% |  |
| COc1ccc2[nH]cc(-c3cc(C)nn(Cc4ccccc4)c3=O)c2c1 | 49.1% |  |
| CC1=NN(Cc2ccccc2)C(=O)C(c2c[nH]c3ccc(Br)cc23)C1 (stereo not given) | 8.7% |  |
| COc1ccc2[nH]cc(C3CC(C)=NN(C)C3=O)c2c1 (stereo not given) | 13.4% |  |
| CC1=NN(C)C(=O)C(c2c[nH]c3ccccc23)C1 (stereo not given) | 8.7% |  |
| CC1=NNC(=O)C(c2c[nH]c3ccc(I)cc23)C1 (stereo not given) | 2.2% |  |
| CC1=NNC(=O)C(c2c[nH]c3ccc([N+](=O)[O-])cc23)C1 (stereo not given) | 19.5% |  |
| COc1ccc2[nH]cc(C3CC(C)=NN(Cc4ccccc4)C3=O)c2c1 (stereo not given) | 28.9% |  |
